Reference: ChEMBL document CHEMBL3860041, “Synthesis, biological evaluation and molecular modeling study of some new methoxylated 2-benzylthio-quinazoline-4(3H)-ones as nonclassical antifolates” (Bioorg Med Chem Lett, 2016)

Assays:
Dihydrofolate reductase = target: T1, Dihydrofolate reductase (Bos taurus, UniProt P00376); experiment: Inhibition of bovine liver DHFR preincubated for 2 mins followed by addition of FH2 as substrate and NADPH
T1 sequence (P00376 whole entry): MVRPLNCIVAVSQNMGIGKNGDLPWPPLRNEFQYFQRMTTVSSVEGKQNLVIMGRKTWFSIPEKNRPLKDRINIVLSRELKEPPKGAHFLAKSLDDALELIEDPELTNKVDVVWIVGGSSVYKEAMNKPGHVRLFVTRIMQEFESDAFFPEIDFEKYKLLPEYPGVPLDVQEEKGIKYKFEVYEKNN

[1] = Growth inhibition of human RPMI8226 cells at 10 uM after 48 hrs by SRB assay relative to control; format: functional; conditions: RPMI-8226, 48 h, read-out: GI
In short: (§1)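 NCI 60-cell-line panel, nine tumor subpanels; compounds tested at a single dose of 10 μM in the primary screen.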

[2] = Growth inhibition of human SR cells at 10 uM after 48 hrs by SRB assay relative to control; format: functional; conditions: read-out: GI
In short: (§2)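 Primary screen across the full NCI 60 human tumour cell line panel, which covers nine tumour subpanels. A single dose of 10 μM was applied to each line, and growth was recorded for each cell line.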

[3] = Growth inhibition of human NCI-322M cells at 10 uM after 48 hrs by SRB assay relative to control; format: functional; conditions: read-out: GI; in short: as §1
[4] = Growth inhibition of human NCI-H522 cells at 10 uM after 48 hrs by SRB assay relative to control; format: functional; conditions: NCI-H522, 48 h, read-out: GI; in short: as §1
[5] = Growth inhibition of human COLO205 cells at 10 uM after 48 hrs by SRB assay relative to control; format: functional; conditions: COLO 205, 48 h, read-out: GI; in short: as §1
[6] = Growth inhibition of human HCC2998 cells at 10 uM after 48 hrs by SRB assay relative to control; format: functional; conditions: HCC 2998, 48 h, read-out: GI; in short: as §1
[7] = Growth inhibition of human HCT15 cells at 10 uM after 48 hrs by SRB assay relative to control; format: functional; conditions: HCT-15, 48 h, read-out: GI; in short: as §1
[8] = Growth inhibition of human KM12 cells at 10 uM after 48 hrs by SRB assay relative to control; format: functional; conditions: KM12, 48 h, read-out: GI; in short: as §1
[9] = Growth inhibition of human SW620 cells at 10 uM after 48 hrs by SRB assay relative to control; format: functional; conditions: SW-620, 48 h, read-out: GI; in short: as §2
[10] = Growth inhibition of human SF268 cells at 10 uM after 48 hrs by SRB assay relative to control; format: functional; conditions: SF-268, 48 h, read-out: GI; in short: as §1
[11] = Growth inhibition of human SF295 cells at 10 uM after 48 hrs by SRB assay relative to control; format: functional; conditions: SF-295, 48 h, read-out: GI; in short: as §1
[12] = Growth inhibition of human MALME-3M cells at 10 uM after 48 hrs by SRB assay relative to control; format: functional; conditions: read-out: GI; in short: as §1
[13] = Growth inhibition of human M14 cells at 10 uM after 48 hrs by SRB assay relative to control; format: functional; conditions: M14, 48 h, read-out: GI; in short: as §1
[14] = Growth inhibition of human SK-MEL-5 cells at 10 uM after 48 hrs by SRB assay relative to control; format: functional; conditions: SK-MEL-5, 48 h, read-out: GI; in short: as §2
[15] = Growth inhibition of human UACC257 cells at 10 uM after 48 hrs by SRB assay relative to control; format: functional; conditions: UACC-257, 48 h, read-out: GI; in short: as §2
[16] = Growth inhibition of human IGROV1 cells at 10 uM after 48 hrs by SRB assay relative to control; format: functional; conditions: IGROV-1, 48 h, read-out: GI; in short: as §1
[17] = Growth inhibition of human OVCAR3 cells at 10 uM after 48 hrs by SRB assay relative to control; format: functional; conditions: OVCAR-3, 48 h, read-out: GI; in short: as §1
[18] = Growth inhibition of human OVCAR4 cells at 10 uM after 48 hrs by SRB assay relative to control; format: functional; conditions: OVCAR-4, 48 h, read-out: GI; in short: as §1
[19] = Growth inhibition of human SKOV3 cells at 10 uM after 48 hrs by SRB assay relative to control; format: functional; conditions: SK-OV-3, 48 h, read-out: GI; in short: as §2
[20] = Growth inhibition of human A498 cells at 10 uM after 48 hrs by SRB assay relative to control; format: functional; conditions: A498, 48 h, read-out: GI; in short: as §1
[21] = Growth inhibition of human ACHN cells at 10 uM after 48 hrs by SRB assay relative to control; format: functional; conditions: read-out: GI; in short: as §1
[22] = Growth inhibition of human PC3 cells at 10 uM after 48 hrs by SRB assay relative to control; format: functional; conditions: PC-3, 48 h, read-out: GI; in short: as §1
[23] = Growth inhibition of human MCF7 cells at 10 uM after 48 hrs by SRB assay relative to control; format: functional; conditions: MCF7, 48 h, read-out: GI; in short: as §1
[24] = Growth inhibition of human MDA-MB-468 cells at 10 uM after 48 hrs by SRB assay relative to control; format: functional; conditions: MDA-MB-468, 48 h, read-out: GI; in short: as §1
Cancer cell lines [25] = experiment: Potency index, ratio of 5-fluorouracil GI50 to compound GI50 for human breast cancer cells; format: functional
In short: (§3)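 GI50 for each cell line came from NCI panel testing over a 5-log dose range, with 5-fluorouracil tested alongside as the reference drug. The index relates the 5-fluorouracil GI50 to the compound GI50 within each tumour subpanel.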

Cancer cell lines [26] = experiment: Potency index, ratio of 5-fluorouracil GI50 to compound GI50 for human ovarian cancer cells; format: functional; in short: as §3
Melanoma cell = experiment: Potency index, ratio of 5-fluorouracil GI50 to compound GI50 for human melanoma cells; format: functional; in short: as §3
Cancer cell lines [27] = experiment: Potency index, ratio of 5-fluorouracil GI50 to compound GI50 for human CNS cancer cells; format: functional; in short: as §3
Cancer cell lines [28] = experiment: Potency index, ratio of 5-fluorouracil GI50 to compound GI50 for human colon cancer cells; format: functional; in short: as §3
Leukemia cell = experiment: Potency index, ratio of 5-fluorouracil GI50 to compound GI50 for human leukemia cells; format: functional; in short: as §3
[29] = Growth inhibition of human CNS cancer cells after 48 hrs by SRB assay; format: functional; conditions: Cancer cell lines
In short: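 Five-log dose range against NCI tumor cell lines, monitoring GI50, TGI and LC50 for each cell line; MG-MID values derived across the panel; 5-fluorouracil positive control.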

[30] = Growth inhibition of human leukemia cells after 48 hrs by SRB assay; format: functional; conditions: Leukemia cell; for CC50: read-out: LC50 (the source's name)
In short: (§4)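 Follow-up NCI panel testing over a 5-log dose range for each cell line. GI50, TGI and LC50 were monitored, with 5-fluorouracil run as the positive control. Values are grouped by tumour subpanel.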

[31] = Growth inhibition of human prostate cancer cells after 48 hrs by SRB assay; format: functional; conditions: Cancer cell lines; in short: as §4
[32] = Growth inhibition of human SNB75 cells at 10 uM after 48 hrs by SRB assay relative to control; format: functional; conditions: SNB-75, 48 h, read-out: GI; in short: as §2

Row | Structure (SMILES) | IC50 (Dihydrofolate reductase) | inhibition of growth at 10 µM [2] | inhibition of growth at 10 µM [3] | inhibition of growth at 10 µM [4] | inhibition of growth at 10 µM [6] | inhibition of growth at 10 µM [7] | inhibition of growth at 10 µM [8] | inhibition of growth at 10 µM [9] | inhibition of growth at 10 µM [10] | inhibition of growth at 10 µM [11] | inhibition of growth at 10 µM [12] | inhibition of growth at 10 µM [13] | inhibition of growth at 10 µM [14] | inhibition of growth at 10 µM [15] | inhibition of growth at 10 µM [16] | inhibition of growth at 10 µM [18] | inhibition of growth at 10 µM [19] | inhibition of growth at 10 µM [21] | inhibition of growth at 10 µM [22] | inhibition of growth at 10 µM [23] | other results
1 | COc1ccccc1-n1c(SCc2cc(OC)c(OC)c(OC)c2)nc2ccc(Cl)cc2c1=O | 0.1 µM | 84% | 44.9% | < 10% | 43.2% | 72.2% | 83.6% | 83.2% | 58.4% | 68.2% | 67.1% | 84.1% | 72.3% | < 10% | 52.3% | 37% | 40.6% | 55.8% | 80.4% | 84.4% | inhibition of growth at 10 µM [1]: 82.6%; inhibition of growth at 10 µM [5]: 72%; inhibition of growth at 10 µM [17]: 99.5%; inhibition of growth at 10 µM [20]: 95%; inhibition of growth at 10 µM [24]: 84.4%; RatioGI50 (Cancer cell lines [25]): 2 - 10; RatioGI50 (Cancer cell lines [26]): 2 - 10; RatioGI50 (Melanoma cell): 2 - 10; RatioGI50 (Cancer cell lines [27]): 2 - 10; RatioGI50 (Cancer cell lines [28]): 2 - 10; RatioGI50 (Leukemia cell): 2 - 10; GI50 [29]: 7.9 µM; LC50 (lethal concentration, 50% net cell kill) [29]: > 100 µM; TGI [29]: 63.1 µM; GI50 [30]: 2.4 µM; TGI [30]: 86.5 µM; CC50 [30]: > 100 µM; GI50 [31]: 5.9 µM; LC50 (concentration killing 50% of cells) [31]: > 100 µM; TGI [31]: > 100 µM
2 | COc1ccc(-n2c(SCc3cc(OC)c(OC)c(OC)c3)nc3ccc(C)cc3c2=O)c(OC)c1 | 3 µM | 92.3% | 72% | < 10% | 54.5% | 76.4% | 81.9% | 27.9% | 55.9% | 93.7% | 74.5% | 88.8% | 82.4% | < 10% | 64.3% | 42.6% | 54.7% | 55.1% | 91.3% | 84.6% | inhibition of growth at 10 µM [32]: 70.4%; inhibition of growth at 10 µM [24]: 83%; RatioGI50 (Cancer cell lines [25]): 2 - 10; RatioGI50 (Cancer cell lines [26]): 2 - 10; RatioGI50 (Melanoma cell): 2 - 10; RatioGI50 (Cancer cell lines [27]): 2 - 10; RatioGI50 (Cancer cell lines [28]): 2 - 10; RatioGI50 (Leukemia cell): 2 - 10; GI50 [29]: 9.6 µM; LC50 (lethal concentration, 50% net cell kill) [29]: > 100 µM; TGI [29]: 84.6 µM; GI50 [30]: 2.5 µM; TGI [30]: 56.2 µM; CC50 [30]: > 100 µM; GI50 [31]: 3.7 µM; LC50 (concentration killing 50% of cells) [31]: > 100 µM; TGI [31]: > 100 µM
